The record followed here is ChEMBL document CHEMBL3785032, “Zerumbone Suppresses Osteopontin-Induced Cell Invasion Through Inhibiting the FAK/AKT/ROCK Pathway in Human Non-Small Cell Lung Cancer A549 Cells” (J Nat Prod, 2016).

Activity calls are given as the source filed them. No cut-off for these calls is given here.

The test system of data set [1] is A549. Put plainly: Cytotoxicity against human A549 cells assessed as reduction in cell viability at 10 uM after 24 hrs by MTT assay. Type of data set: cell-based. To be noted: a549, 24 h. In outline:
(§1)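 A549 cells were exposed to compound in serum-free medium for 24 h, and viability was read by MTT assay. Mean ± SD of three independent experiments; Student's t test versus untreated control.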
On the technique in general: Formazan colour is commonly taken as a measure of viable cells.

Data set [2] concerns A549. Put plainly: Cytotoxicity against human A549 cells assessed as reduction in cell viability at 20 uM after 24 hrs by MTT assay. In kind it is cell-based. The settings on record: a549, 24 h. The method in brief:
as §1

Data set [3] is described as follows: Inhibition of FAK/AKT/ROCK signaling pathway in human A549 cells assessed as decrease in OPN-induced phosphorylation of cofilin at 5 to 10 uM after 24 hrs by Western blot analysis. In kind it is cell-based. In outline:
(§2)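 A549 cells were given 1 nM OPN for 24 h with or without compound. 25–30 μg total protein per lane was probed with primary antibodies overnight at 4 °C, then secondary antibodies for 2 h at room temperature. Detection was by enhanced chemiluminescence, with densitometric band quantification. Mean ± SD of two independent experiments; Student's t test.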
Background: In western blotting, separated proteins are transferred to a membrane and probed.

Data set [4] has as its target Focal adhesion kinase 1 (Homo sapiens) (UniProt Q05397). Put plainly: Inhibition of FAK signaling pathway in human A549 cells assessed as decrease in OPN-induced FAK phosphorylation at 5 to 10 uM after 15 mins by Western blot analysis. In kind it is cell-based.
Data set [5] concerns A549. Put plainly: Effect on total ROCK1 protein level in OPN-stimulated human A549 cells at 5 to 10 uM after 24 hrs by Western blot analysis. Type of data set: ADME, cell-based. The settings on record: a549, 24 h. In outline:
as §2

Data set [6] is described as follows: Inhibition of FAK/AKT/ROCK signaling pathway in human A549 cells assessed as decrease in OPN-induced AKT phosphorylation at 5 to 10 uM after 15 mins by Western blot analysis. In kind it is cell-based.
Data set [7] has as its system A549. Put plainly: Effect on total FAK protein level in OPN-stimulated human A549 cells at 5 to 10 uM after 24 hrs by Western blot analysis. Type of data set: ADME, cell-based. The settings on record: a549, 24 h. In outline:
as §2

Data set [8] has as its system A549. Put plainly: Anti-invasive activity in human A549 cells assessed as inhibition of OPN-induced cell invasion to matrigel coated invasion chamber at 10 uM preincubated for 30 mins followed by OPN stimulation measured after 24 hrs by boyden chamber assay. Type of data set: functional. The method in brief: (§3)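 Boyden chamber with a Matrigel-coated filter. Cells were pretreated with compound for 30 min and loaded into the upper wells, with 1 nM OPN in the lower wells. After 24 h at 37 °C, cells were stained, random fields were photographed at 200×, and cells on the lower surface were counted. Mean ± SD of two independent experiments; Student's t test.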

Data set [9] in a line: Inhibition of FAK/AKT/ROCK signaling pathway in human A549 cells assessed as decrease in OPN-induced phosphorylation of LIMK1/2 at 5 to 10 uM after 24 hrs by Western blot analysis. In kind it is cell-based. The method in brief:
as §2

Data set [10] concerns A549. Put plainly: Effect on total AKT protein level in OPN-stimulated human A549 cells at 5 to 10 uM after 24 hrs by Western blot analysis. The settings on record: a549, 24 h. In kind it is ADME, cell-based. In outline:
as §2

In data set [11] the test system is A549. Put plainly: Anti-invasive activity in human A549 cells assessed as inhibition of OPN-induced cell invasion to matrigel coated invasion chamber at 5 uM preincubated for 30 mins followed by OPN stimulation measured after 24 hrs by boyden chamber assay. In kind it is functional. The method in brief:
as §3

Data set [12] deals with A549. Put plainly: Effect on total cofilin protein level in OPN-stimulated human A549 cells at 5 to 10 uM after 24 hrs by Western blot analysis. The settings on record: a549, 24 h. Type of data set: ADME, cell-based. In outline:
as §2

Data set [13] is described as follows: Inhibition of FAK/AKT/ROCK signaling pathway in human A549 cells assessed as decrease in OPN-induced lamellipodia formation at 10 uM after 24 hrs by rhodamine phalloidin/DAPI staining based immunofluorescence assay. Type of data set: cell-based. In outline:
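5 × 10^4 cells/well were seeded on chamber slides and treated with 1 nM OPN for 24 h with or without 10 μM compound. Cells were fixed in 4% formaldehyde/PBS pH 7.4 for 10 min and permeabilized in 0.5% Triton X-100 for 5 min. They were stained with 100 nM rhodamine phalloidin for 30 min at room temperature in the dark, counterstained with DAPI, and imaged by confocal microscopy at 600×.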

Data set [14] relates to A549. Put plainly: Effect on total LIMK1/2 protein level in OPN-stimulated human A549 cells at 5 to 10 uM after 24 hrs by Western blot analysis. In kind it is ADME, cell-based. To be noted: a549, 24 h. The method in brief:
as §2

Data set [15] in a line: Inhibition of FAK/AKT/ROCK signaling pathway in human A549 cells assessed as decrease in OPN-induced ROCK1 expression at 5 to 10 uM after 24 hrs by Western blot analysis. In kind it is cell-based. The method in brief: as §2

Chain of Focal adhesion kinase 1 (Homo sapiens) (Q05397 2-1052 limits assumed): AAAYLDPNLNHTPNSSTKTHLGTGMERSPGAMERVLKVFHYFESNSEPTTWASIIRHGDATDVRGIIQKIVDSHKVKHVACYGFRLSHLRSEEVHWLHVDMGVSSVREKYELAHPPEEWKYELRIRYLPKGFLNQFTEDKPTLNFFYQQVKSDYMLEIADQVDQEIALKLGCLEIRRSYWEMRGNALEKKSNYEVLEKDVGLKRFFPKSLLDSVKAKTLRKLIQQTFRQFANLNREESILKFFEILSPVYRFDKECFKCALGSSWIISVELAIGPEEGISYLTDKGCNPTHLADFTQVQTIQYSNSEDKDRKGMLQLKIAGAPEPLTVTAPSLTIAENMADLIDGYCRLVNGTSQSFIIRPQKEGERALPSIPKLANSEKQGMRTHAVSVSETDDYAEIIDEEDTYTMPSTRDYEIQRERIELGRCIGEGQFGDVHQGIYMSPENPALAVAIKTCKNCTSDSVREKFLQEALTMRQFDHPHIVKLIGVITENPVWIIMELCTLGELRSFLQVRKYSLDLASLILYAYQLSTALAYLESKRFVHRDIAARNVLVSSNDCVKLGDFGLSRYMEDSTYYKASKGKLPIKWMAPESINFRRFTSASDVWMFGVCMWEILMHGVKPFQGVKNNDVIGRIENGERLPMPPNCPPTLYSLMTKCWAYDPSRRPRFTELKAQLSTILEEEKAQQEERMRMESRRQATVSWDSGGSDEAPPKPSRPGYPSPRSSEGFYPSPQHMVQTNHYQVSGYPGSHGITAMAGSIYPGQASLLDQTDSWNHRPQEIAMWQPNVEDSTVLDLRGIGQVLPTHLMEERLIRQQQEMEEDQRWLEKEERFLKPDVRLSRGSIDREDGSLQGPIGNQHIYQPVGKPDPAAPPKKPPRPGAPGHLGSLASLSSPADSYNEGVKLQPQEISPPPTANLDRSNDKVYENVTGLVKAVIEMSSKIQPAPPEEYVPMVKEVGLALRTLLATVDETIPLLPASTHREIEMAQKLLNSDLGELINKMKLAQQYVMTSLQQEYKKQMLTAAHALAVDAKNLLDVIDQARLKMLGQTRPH

Regarding `C/C1=C\CC(C)(C)/C=C/C(=O)/C(C)=C/CC1` [ZERUMBONE], the Activity entry in data set [1] was “Non-toxic”; in data set [2], “Toxic”; in [5], “Non-toxic”; in [7], “Non-toxic”; in data set [10] it was “Non-toxic”; in data set [12], “Non-toxic”. The Activity entry in data set [14] is given as “Non-toxic”. Further, the inhibition entry in data set [3], in data set [9] and in [15] was “Dose-dependent effect” in each case. For the same compound, the inhibition entry in [4], in data set [6] and in data set [13] was “Active” in each case. For the same compound, in [8], the inhibition (as a rule, how much of the control response was suppressed) at 10 µM stood at 69%. For the same compound, in data set [11], the inhibition at 5 µM was found to be 48%.
